Here are results for three molecules from ChEMBL document CHEMBL2177098, “Synthesis and evaluation of novel ¹⁸F labeled 2-pyridinylbenzoxazole and 2-pyridinylbenzothiazole derivatives as ligands for positron emission tomography (PET) imaging of β-amyloid plaques” (J Med Chem, 2012).

Data set [1] in a line: Displacement of [125I]-IMPY from amyloid beta (1 to 42) fibrils after 2 hrs by gamma-counting analysis. Put shortly: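 Competition binding with aggregated Aβ1-42 fibrils and [125I]IMPY (60000−100000 cpm/100 μL) in 0.05% BSA (1 mL total); inhibitors 10⁻⁴−10^−8.5 M in ethanol. Incubated 37 °C for 2 h, then GF/B vacuum filtration with PBS (0.02 M, pH 7.4) washes and γ counting. Three repeats; IC50 converted to Ki by Cheng−Prusoff.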

The subject of data set [2] is Brain. Briefly: Ratio of drug uptake in brain at 2 mins to drug uptake in brain at 60 mins in CD1 mouse at 10 uCi, iv. The class given is ADME, organism-based. To be noted: in vivo. Put shortly: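 Normal male ICR mice (5 weeks, about 20 g) received the 18F-labelled tracer in saline, 370 KBq per 100 μL, by tail-vein injection. Five mice per time point were killed at 2, 10, 30 and 60 min. Organs were weighed and gamma-counted against diluted aliquots of the injected dose to give % dose/g. The ratio is brain uptake at 2 min over brain uptake at 60 min.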

In data set [3] the target is Amyloid-beta precursor protein (Homo sapiens) (UniProt P05067). Briefly: Binding affinity to amyloid beta plaques in Alzheimer patient brain at 370 KBq/100 ul after 1 hr by autoradiographic analysis. To be noted: tested as the 18F-labelled form.
Chain of Amyloid-beta precursor protein (Homo sapiens) (P05067 whole entry): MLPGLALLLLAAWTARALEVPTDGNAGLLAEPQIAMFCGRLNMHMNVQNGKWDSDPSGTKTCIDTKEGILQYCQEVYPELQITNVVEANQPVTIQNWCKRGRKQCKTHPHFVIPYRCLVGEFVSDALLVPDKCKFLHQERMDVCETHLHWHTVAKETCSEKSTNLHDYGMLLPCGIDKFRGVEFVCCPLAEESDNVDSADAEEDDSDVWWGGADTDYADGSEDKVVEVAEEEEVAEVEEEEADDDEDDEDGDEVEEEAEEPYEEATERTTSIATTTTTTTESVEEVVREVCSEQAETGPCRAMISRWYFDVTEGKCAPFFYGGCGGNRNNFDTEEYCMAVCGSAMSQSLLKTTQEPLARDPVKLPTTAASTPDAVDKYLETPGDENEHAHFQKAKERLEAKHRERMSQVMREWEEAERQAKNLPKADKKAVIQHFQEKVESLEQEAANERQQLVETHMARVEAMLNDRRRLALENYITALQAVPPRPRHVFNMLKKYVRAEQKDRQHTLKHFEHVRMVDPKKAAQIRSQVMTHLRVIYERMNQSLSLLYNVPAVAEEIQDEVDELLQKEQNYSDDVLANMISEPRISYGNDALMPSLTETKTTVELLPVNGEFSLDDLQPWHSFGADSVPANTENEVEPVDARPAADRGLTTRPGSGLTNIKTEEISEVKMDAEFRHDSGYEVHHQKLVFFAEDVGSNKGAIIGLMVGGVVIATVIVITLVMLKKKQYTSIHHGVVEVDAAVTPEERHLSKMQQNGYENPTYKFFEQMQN
The species named for data set [4] is Mus musculus. As to the kind of experiment: Binding affinity to amyloid beta plaques in transgenic C57BL6 mouse cortex expressing APP Swedish mutant/PSEN1 at 370 KBq/100 ul after 1 hr by autoradiographic analysis. To be noted: tested as the 18F-labelled form. In a few lines:
(§1)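 Paraffin brain sections from 12-month-old Tg mice (C57BL6, APPswe/PSEN1) and age-matched controls, deparaffinized through xylene and graded ethanol, then PBS (0.2 M, pH 7.4) 30 min. Incubated with 18F tracer (370 KBq per 100 μL) 1 h at room temperature, washed in 40% EtOH, rinsed in water, then phosphor plate exposure 2 h. The same sections were afterwards stained with 0.125% thioflavin S in 10% EtOH for 3 min and washed in 40% EtOH.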

The species entered for data set [5] is Mus musculus. Briefly: Binding affinity to amyloid beta plaques in transgenic C57BL6 mouse hippocampus expressing APP Swedish mutant/PSEN1 at 370 KBq/100 ul after 1 hr by autoradiographic analysis. The class given is tissue-based. To be noted: tested as the 18F-labelled form. In a few lines: as §1
The species named for data set [6] is Mus musculus. As to the kind of experiment: Binding affinity to amyloid beta plaques in transgenic C57BL6 mouse cortex expressing APP Swedish mutant/PSEN1 at 370 KBq/100 ul after 1 hr by thioflavinS-staining method. To be noted: tested as the 18F-labelled form. In a few lines: as §1
The species entered for data set [7] is Mus musculus. As to the kind of experiment: Binding affinity to amyloid beta plaques in transgenic C57BL6 mouse hippocampus expressing APP Swedish mutant/PSEN1 at 370 KBq/100 ul after 1 hr by thioflavinS-staining method. The class given is tissue-based. To be noted: tested as the 18F-labelled form. Put shortly:
as §1

Data set [8] concerns Mus musculus. As to the kind of experiment: Binding affinity to amyloid beta plaques in transgenic C57BL6 mouse cortex expressing APP Swedish mutant/PSEN1 at 19.2 MBq, iv after 30 mins by thioflavinS-staining method. The class given is functional, organism-based. To be noted: 19.2 M, tested as the 18F-labelled form.
In data set [9] the test system is Mus musculus. As to the kind of experiment: Binding affinity to amyloid beta plaques in transgenic C57BL6 mouse cortex expressing APP Swedish mutant/PSEN1 at 19.2 MBq, iv after 30 mins by autoradiographic analysis. It counts as functional, organism-based. To be noted: 19.2 M, tested as the 18F-labelled form. Put shortly:
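Ex vivo: Tg mouse (C57BL6, APPswe/PSEN1) given 19.2 MBq tracer in saline via tail vein; decapitated 30 min later. Brain frozen in liquid nitrogen, 20 μm sections cut and exposed to a phosphor plate for 5 h.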

Data set [10] has as its system Brain. Briefly: Ratio of drug uptake in brain at 2 mins to drug uptake in brain at 60 mins in iv dosed ICR mouse. To be noted: in vivo. It counts as ADME, organism-based.

Calls of active or inactive are those of the source. The calls are words filed in the database; no cut-off is given here.

One may read the Ki as a dissociation constant, usually derived from enzyme kinetics or from competition with a known ligand. A high value points to weaker binding.

For `CNc1ccc(/C=C/c2ccc(OCCOCCOCC[18F])nc2)cc1` [FLORBETAPIR F 18], the affinity in data set [1], expressed as Ki, was 2.87 nM. In addition, the Ratio in the data set on Brain [2] stood at 3.9.
Regarding `CNc1ccc(-c2nc3cc(OCCF)ccc3o2)cn1`, the result (in data set [3]; in the data set filed under Mus musculus [4]; in the data set listed under Mus musculus [5]; in the data set filed under Mus musculus [6]; in the data set listed under Mus musculus [7]; in the data set with Mus musculus [8]) was Active. In addition, the result in the data set on Mus musculus [9] was Active. In data set [1], this molecule returned a Ki of 8 nM.
As to `CNc1ccc(/C=C/c2ccc(OCCOCCOCC[18F])cc2)cc1` [FLORBETABEN F18], the Ki in data set [1] stood at 6.7 nM. Also, the Ratio with Brain [10] worked out at 3.13.
